Data published in ChEMBL document CHEMBL1127424, “7-azetidinylquinolones as antibacterial agents. 2. Synthesis and biological activity of 7-(2,3-disubstituted-1-azetidinyl)-4-oxoquinoline- and -1,8-naphthyridine-3-carboxylic acids. Properties and structure-activity relationships of quinolones with an azetidine moiety” (J Med Chem, 1994).
Converted amounts (≈) assume the structure as drawn.

What was measured:
[1] = HPLC capacity factor (k'); assay type: ADME
Method in brief: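 Ion-pair reversed-phase HPLC on ODS-2 (10 μm) at 45 °C. Mobile phase: 10 mM sodium heptanesulfonate plus 50 mM KH2PO4 (pH 3.5)–methanol 45:55, 1 mL/min. Samples at 100 μg/mL in DMF, injected in duplicate, UV 280 nm. k' = (tR − t0)/t0.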

Bacillus cereus = assay: In vitro minimum inhibitory concentration for Bacillus cereus ATCC 11778; assay type: functional
Method in brief: (§1)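 Serial 2-fold agar dilution in Mueller Hinton medium, run alongside a reference quinolone. Inoculum adjusted to 10⁸ cfu/mL; compound range 0.007–16 μg/mL.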

Staphylococcus aureus = assay: In vitro minimum inhibitory concentration for Staphylococcus aureus ATCC 25178; assay type: functional; method in brief: as §1
Enterococcus faecalis = assay: In vitro minimum inhibitory concentration for Streptococcus faecalis ATCC 10541; assay type: functional; method in brief: as §1
Proteus vulgaris = assay: In vitro minimum inhibitory concentration for Proteus vulgaris ATCC 8427; assay type: functional; method in brief: as §1
Morganella morganii = assay: In vitro minimum inhibitory concentration for Morganella morganii ATCC 8019; assay type: functional; method in brief: as §1
Escherichia coli = assay: In vitro minimum inhibitory concentration for Escherichia coli ATCC 10799; assay type: functional; method in brief: as §1
Bacillus subtilis = assay: In vitro minimum inhibitory concentration for Bacillus subtilis ATCC 6633; assay type: functional; method in brief: as §1
Klebsiella pneumoniae = assay: In vitro minimum inhibitory concentration to inhibit Klebsiella pneumoniae ATCC 10031; assay type: functional; method in brief: as §1
[2] = tested on: Staphylococcus epidermidis; assay: In vitro minimum inhibitory concentration for Staphylococcus epidermidis ATCC 155-1; assay type: functional; method in brief: as §1
Enterobacter cloacae = assay: In vitro minimum inhibitory concentration for Enterobacter cloacae ATCC 23355; assay type: functional
Pseudomonas aeruginosa = assay: In vitro minimum inhibitory concentration for Pseudomonas aeruginosa ATCC 10145; assay type: functional; method in brief: as §1

| Compound | Log k' [1] | further results |
| --- | --- | --- |
| CCn1cc(C(=O)O)c(=O)c2cc(F)c(N3CC(C)(N)C3)nc21 | -0.2296 |  |
| CC1(N)CN(c2c(F)c(N)c3c(=O)c(C(=O)O)cn(-c4ccc(F)cc4F)c3c2F)C1 | 0.3189 |  |
| CC1(N)CN(c2c(F)cc3c(=O)c(C(=O)O)cn(CCF)c3c2F)C1 | -0.1871 |  |
| CNC1(C)CN(c2nc3c(cc2F)c(=O)c(C(=O)O)cn3C(C)(C)C)C1 | 0.2107 |  |
| CC1(O)CN(c2c(F)cc3c(=O)c(C(=O)O)cn(C4CC4)c3c2F)C1 | 0.5451 |  |
| CN(C)C1CN(c2nc3c(cc2F)c(=O)c(C(=O)O)cn3C2CC2)C1 | 0.464 |  |
| CNC1CN(c2c(F)cc3c(=O)c(C(=O)O)cn(C4CC4)c3c2Cl)C1 | 0.115 |  |
| CCC1(O)CN(c2cc3c(cc2F)c(=O)c(C(=O)O)cn3C2CC2)C1 | 0.6222 |  |
| CCn1cc(C(=O)O)c(=O)c2cc(F)c(N3C[C@@H](N)[C@@H]3C)c(Cl)c21 | 0.16 | MIC (Bacillus cereus): 0.12 µg/mL (≈ 0.339 µM); MIC (Staphylococcus aureus): 0.12 µg/mL (≈ 0.339 µM); MIC (Enterococcus faecalis): 0.5 µg/mL (≈ 1.41 µM); MIC (Proteus vulgaris): 0.25 µg/mL (≈ 0.707 µM); MIC (Morganella morganii): 0.03 µg/mL (≈ 0.0848 µM); MIC (Escherichia coli): 0.06 µg/mL (≈ 0.17 µM); MIC (Bacillus subtilis): 0.03 µg/mL (≈ 0.0848 µM); MIC (Klebsiella pneumoniae): 0.03 µg/mL (≈ 0.0848 µM); MIC [2]: 0.12 µg/mL (≈ 0.339 µM); MIC (Enterobacter cloacae): 0.06 µg/mL (≈ 0.17 µM) |
| CC1(N)CN(c2nc3c(cc2F)c(=O)c(C(=O)O)cn3C(C)(C)C)C1 | 0.0128 |  |
| CC1(CN)CN(c2c(F)cc3c(=O)c(C(=O)O)cn(C4CC4)c3c2F)C1 | -0.0438 |  |
| CC1(N)CN(c2nc3c(cc2F)c(=O)c(C(=O)O)cn3-c2ccc(F)cc2F)C1 | 0.0792 |  |
| NCC1CN(c2c(F)cc3c(=O)c(C(=O)O)cn(C4CC4)c3c2F)C1 | -0.196 |  |
| CC1(N)CN(c2cc3c(cc2F)c(=O)c(C(=O)O)cn3-c2ccc(F)cc2F)C1 | 0.0969 |  |
| O=C(O)c1cn(C2CC2)c2c(F)c(N3CCC3)c(F)cc2c1=O | 0.9074 |  |
| CCn1cc(C(=O)O)c(=O)c2cc(F)c(N3CC(C)(N)C3)cc21 | -0.1805 |  |
| NC1CN(c2nc3c(cc2F)c(=O)c(C(=O)O)cn3-c2ccc(F)cc2F)C1 | 0.0063 |  |
| NC1CN(c2c(F)cc3c(=O)c(C(=O)O)cn(-c4ccc(F)cc4F)c3c2Cl)C1 | 0.128 |  |
| CC1(N)CN(c2c(F)cc3c(=O)c(C(=O)O)cn(C(C)(C)C)c3c2F)C1 | 0.1751 |  |
| CNC1(C)CN(c2cc3c(cc2F)c(=O)c(C(=O)O)cn3C(C)(C)C)C1 | 0.303 |  |
| CCn1cc(C(=O)O)c(=O)c2cc(F)c(N3CC(C)(N)C3)c(Cl)c21 | 0.121 |  |
| CCn1cc(C(=O)O)c(=O)c2cc(F)c(N3CC(C)(N)C3)c(F)c21 | -0.0757 |  |
| CC1(N)CN(c2cc3c(cc2F)c(=O)c(C(=O)O)cn3C(C)(C)C)C1 | 0.0294 |  |
| CCn1cc(C(=O)O)c(=O)c2c(N)c(F)c(N3CC(N)C3)c(F)c21 | -0.1033 |  |
| Nc1c(F)c(N2CC(N)C2)c(F)c2c1c(=O)c(C(=O)O)cn2-c1ccc(F)cc1F | 0.1424 |  |
| O=C(O)c1cn(C2CC2)c2cc(N3CC(O)C3)c(F)cc2c1=O | 0.1906 |  |

| Compound | Log k' [1] | further results |
| --- | --- | --- |
| CC1(N)CN(c2cc3c(cc2F)c(=O)c(C(=O)O)cn3-c2ccc(F)cc2)C1 | -0.0223 |  |
| CCNCC1(C)CN(c2cc3c(cc2F)c(=O)c(C(=O)O)cn3C2CC2)C1 | -0.0356 |  |
| CCn1cc(C(=O)O)c(=O)c2c(N)c(F)c(N3CC(C)(N)C3)c(F)c21 | 0.0367 |  |
| CC1(N)CN(c2c(F)cc3c(=O)c(C(=O)O)cn(-c4ccc(F)cc4F)c3c2F)C1 | 0.238 |  |
| CC1(N)CN(c2c(F)cc3c(=O)c(C(=O)O)cn(CCF)c3c2Cl)C1 | -0.0332 |  |
| CC1(N)CN(c2nc3c(cc2F)c(=O)c(C(=O)O)cn3CCF)C1 | -0.1706 |  |
| CC1(N)CN(c2c(F)cc3c(=O)c(C(=O)O)cn(-c4ccc(F)cc4)c3c2Cl)C1 | 0.2546 |  |
| O=C(O)c1cn(C2CC2)c2cc(N3CCC3)c(F)cc2c1=O | 0.7188 |  |
| CNC1CN(c2c(F)cc3c(=O)c(C(=O)O)cn(-c4ccc(F)cc4F)c3c2Cl)C1 | 0.25 |  |
| CC1(N)CN(c2cc3c(cc2F)c(=O)c(C(=O)O)cn3CCF)C1 | 0.0374 |  |
| CC1(N)CN(c2nc3c(cc2F)c(=O)c(C(=O)O)cn3-c2ccc(F)cc2)C1 | -0.0388 |  |
| CC1(O)CN(c2cc3c(cc2F)c(=O)c(C(=O)O)cn3C2CC2)C1 | 0.2148 |  |
| O=C(O)c1cn(C2CC2)c2c(F)c(N3CC(O)C3)c(F)cc2c1=O | 0.3264 |  |
| CCNCC1(C)CN(c2c(F)cc3c(=O)c(C(=O)O)cn(C4CC4)c3c2F)C1 | -0.0118 |  |
| CCC1(O)CN(c2c(F)cc3c(=O)c(C(=O)O)cn(C4CC4)c3c2F)C1 | 0.7591 |  |
| CNC1CN(c2nc3c(cc2F)c(=O)c(C(=O)O)cn3C2CC2)C1 | -0.0773 |  |
| CCNCC1CN(c2c(F)cc3c(=O)c(C(=O)O)cn(C4CC4)c3c2F)C1 | 0.2742 |  |
| CC1(N)CN(c2c(F)cc3c(=O)c(C(=O)O)cn(-c4ccc(F)cc4)c3c2F)C1 | 0.1106 |  |
| CC1(N)CN(c2c(F)cc3c(=O)c(C(=O)O)cn(-c4ccc(F)cc4F)c3c2Cl)C1 | 0.3448 |  |
| CNC1(C)CN(c2nc3c(cc2F)c(=O)c(C(=O)O)cn3C2CC2)C1 | 0.0408 |  |
| CCNCC1CN(c2cc3c(cc2F)c(=O)c(C(=O)O)cn3C2CC2)C1 | -0.106 |  |
| NCC1CN(c2cc3c(cc2F)c(=O)c(C(=O)O)cn3C2CC2)C1 | -0.1549 |  |
| Nc1c(F)c(N2CC(O)C2)c(F)c2c1c(=O)c(C(=O)O)cn2C1CC1 | 0.3487 |  |
| C[C@H]1N(c2c(F)cc3c(=O)c(C(=O)O)cn(C4CC4)c3c2F)C[C@]1(C)O | 0.6899 | MIC (Bacillus cereus): 0.12 µg/mL (≈ 0.329 µM); MIC (Staphylococcus aureus): 0.12 µg/mL (≈ 0.329 µM); MIC (Enterococcus faecalis): 0.5 µg/mL (≈ 1.37 µM); MIC (Proteus vulgaris): 0.25 µg/mL (≈ 0.686 µM); MIC (Morganella morganii): 0.5 µg/mL (≈ 1.37 µM); MIC (Escherichia coli): 1 µg/mL (≈ 2.74 µM); MIC (Bacillus subtilis): 0.015 µg/mL (≈ 0.0412 µM); MIC (Pseudomonas aeruginosa): 2 µg/mL (≈ 5.49 µM); MIC (Klebsiella pneumoniae): 0.015 µg/mL (≈ 0.0412 µM); MIC [2]: 0.12 µg/mL (≈ 0.329 µM); MIC (Enterobacter cloacae): 0.5 µg/mL (≈ 1.37 µM) |
| CC1(CN)CN(c2cc3c(cc2F)c(=O)c(C(=O)O)cn3C2CC2)C1 | -0.0782 |  |
| CC1(C)[C@@H](N)CN1c1c(F)cc2c(=O)c(C(=O)O)cn(C3CC3)c2c1F | 0.1903 | MIC (Bacillus cereus): 0.12 µg/mL (≈ 0.33 µM); MIC (Staphylococcus aureus): 0.12 µg/mL (≈ 0.33 µM); MIC (Enterococcus faecalis): 0.5 µg/mL (≈ 1.38 µM); MIC (Proteus vulgaris): 0.25 µg/mL (≈ 0.688 µM); MIC (Morganella morganii): 0.12 µg/mL (≈ 0.33 µM); MIC (Escherichia coli): 0.12 µg/mL (≈ 0.33 µM); MIC (Bacillus subtilis): 0.015 µg/mL (≈ 0.0413 µM); MIC (Pseudomonas aeruginosa): 2 µg/mL (≈ 5.5 µM); MIC (Klebsiella pneumoniae): 0.03 µg/mL (≈ 0.0826 µM); MIC [2]: 0.12 µg/mL (≈ 0.33 µM); MIC (Enterobacter cloacae): 0.06 µg/mL (≈ 0.165 µM) |
